Experimental data: PMC4047138 (Pharmacological research : the official journal of the …, 2013)
Entries after “also recorded” stand apart in the source; their conditions may differ.

Assays:
[1] = target: T1, hV2R[L^83Q] (Homo sapiens, UniProt P30518, L83Q); assay: hV2R[L^83Q] pharmacoperone assay; format: cell-based; settings: for LOPAC Screen Average % Response +/- Std Dev: single concentration of 6 μM (0.4% DMSO), SR121463 as positive control, -Dox
[2] = test system: hV2R[L^83Q] cells in the presence of doxycycline; assay: counter screen: same hV2R[L^83Q] HeLa cells incubated with doxycycline 36 hours; format: cell-based; settings: Homo sapiens, read-out: EC50 (μM) +Dox
How it was run: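 HeLa line expressing hV2R[L83Q] under a tetracycline-regulated (TET-off) transactivator. Cells are pretreated with compound, challenged with an EC100 dose of vasopressin, lysed, and cAMP is read by cAMP-Glo luminescence. […] The −Dox run expresses the mutant. The +Dox counter screen adds doxycycline 36 hours before assay, shutting off mutant expression.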

[3] = test system: GnRHR[E^90K]; settings: mouse, in vivo; cited from earlier work
[4] = target: T1, hV2R[L^83Q]; settings: pre-treatment with 100 nM, absence of Dox, 384-well; cited from earlier work

SMILES | LOPAC Screen Average % Response +/- Std Dev [1] | EC50 [2] [µM] | also measured
C=C[C@@]1(C)CC(=O)[C@]2(O)[C@@]3(C)[C@@H](O)CCC(C)(C)[C@@H]3[C@H](O)[C@H](OC(C)=O)[C@@]2(C)O1 [Forskolin] | 104+/−0% | 0.59 | –
Cc1cc(C)cc(-c2[nH]c3ccc(C(C)(C)C(=O)N4CC5CCC4CC5)cc3c2[C@H](C)CNCCc2ccncc2)c1 [IN3, (2S)-2-[5-[2-(2-azabicyclo[2.2.2]oct-2-yl)-1,1-dimethyl-2-oxoethyl]-2-(3,5-dimethylphenyl)-1H-indol-3-yl]-N-(2-pyridin-4-ylethyl)propan-1-amine] | – | – | testis weight / size [3]: increased testis size; also recorded: markedly increased
CCOc1ccc2c(c1)C1(CCC(OCCN3CCOCC3)CC1)C(=O)N2S(=O)(=O)c1ccc(C(=O)NC(C)(C)C)cc1OC (stereo not shown) [SR121463] | – | – | signal-to-background ratio (S/B) ([1]; -Dox assay, n=4): ~7; cAMP response to vasopressin challenge after pharmacoperone pre-treatment [4]: robust cAMP response
O=C1c2c(O)ccc(O)c2C(=O)c2c(NCCNCCO)ccc(NCCNCCO)c21 [Mitoxantrone] | – | > 25 | –
Cc1ccccc1N1CCN(S(=O)(=O)C[C@]23CC[C@H](C[C@@H]2NC(=O)[C@@H](N)CCS(C)(=O)=O)C3(C)C)CC1 [L-368,899] | 74+/−2% | – | –
